{
  "source": "ChEMBL document CHEMBL1240328",
  "about": "“Selective compounds define Hsp90 as a major inhibitor of apoptosis in small-cell lung cancer” (Nat Chem Biol, 2007)",
  "key": {"[1]": {"target": "Heat shock protein HSP 90-beta (Homo sapiens) (UniProt P08238)", "sequence (P08238 whole entry)": "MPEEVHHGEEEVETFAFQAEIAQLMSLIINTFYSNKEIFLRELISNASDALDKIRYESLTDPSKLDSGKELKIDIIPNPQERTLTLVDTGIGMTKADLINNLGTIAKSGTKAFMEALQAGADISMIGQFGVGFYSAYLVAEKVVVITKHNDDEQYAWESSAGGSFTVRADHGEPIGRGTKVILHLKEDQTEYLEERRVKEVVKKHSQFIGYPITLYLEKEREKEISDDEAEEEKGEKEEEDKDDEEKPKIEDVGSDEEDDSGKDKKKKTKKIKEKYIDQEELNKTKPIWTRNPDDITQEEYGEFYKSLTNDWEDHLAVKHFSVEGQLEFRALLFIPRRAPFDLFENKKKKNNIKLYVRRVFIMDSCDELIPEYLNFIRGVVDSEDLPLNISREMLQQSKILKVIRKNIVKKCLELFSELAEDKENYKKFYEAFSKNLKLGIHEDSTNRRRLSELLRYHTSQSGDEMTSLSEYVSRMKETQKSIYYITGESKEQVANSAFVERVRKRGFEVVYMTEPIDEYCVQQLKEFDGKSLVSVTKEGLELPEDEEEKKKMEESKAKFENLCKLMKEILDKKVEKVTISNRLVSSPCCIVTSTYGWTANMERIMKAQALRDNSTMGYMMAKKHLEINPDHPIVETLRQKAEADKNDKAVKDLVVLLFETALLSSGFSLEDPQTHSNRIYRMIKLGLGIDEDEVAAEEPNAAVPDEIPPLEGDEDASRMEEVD", "experiment": "Inhibition of HSP90-mediated antiapoptotic activity in human SKBR3 cells assessed as induction of PARP cleavage at 20 uM after 24 hrs by Western blot analysis", "format": "cell-based", "settings": "SK-BR-3", "method_in_brief": "(§1)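 SKBr3 cells at 60–70% confluence were exposed to drug or DMSO vehicle. Lysis was in 50 mM Tris pH 7.4, 150 mM NaCl, 1% NP-40, with protein measured by BCA. Lysates of 20–100 µg were run on SDS-PAGE, blotted to nitrocellulose, probed with primary antibodies and detected with a peroxidase-conjugated secondary (1:5,000). Loading was checked with β-actin or PI(3)K p85.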"}, "[2]": {"target": "Heat shock protein HSP 90-beta (Homo sapiens) (UniProt P08238)", "experiment": "Inhibition of HSP90-mediated antiapoptotic activity in human MCF7 cells assessed as induction of cell growth arrest at 20 uM after 24 hrs by propidium iodide staining-based flow cytometry"}, "[3]": {"target": "Heat shock protein HSP 90-beta (Homo sapiens) (UniProt P08238)", "experiment": "Inhibition of HSP90-mediated antiapoptotic activity in human NCI-N417 cells assessed as subG1 accumulation at 5 uM after 72 hrs by propidium iodide staining-based flow cytometry", "format": "cell-based", "settings": "NCI-H417", "method_in_brief": "(§2)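 Asynchronously growing cells were treated with compound, stained with propidium iodide and analysed by flow cytometry. The read-out was the percentage of cells with sub-G1 DNA content.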"}, "[4]": {"target": "Heat shock protein HSP 90-beta (Homo sapiens) (UniProt P08238)", "experiment": "Inhibition of HSP90-mediated antiapoptotic activity in human NCI-N417 cells assessed as subG1 accumulation at 2.5 uM after 72 hrs by propidium iodide staining-based flow cytometry", "format": "cell-based", "settings": "NCI-H417", "method_in_brief": "as §2"}, "NCI-H526 [5]": {"system": "NCI-H526", "experiment": "Inhibition of HSP70-mediated antiapoptotic activity in human NCI-H526 cells assessed as induction of PARP cleavage after 24 hrs by Western blot analysis", "format": "cell-based", "method_in_brief": "(§3)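 NCI-H526 cells were treated for 24 h. PARP and caspase-3 cleavage were read by western blot of lysates in Tris/NaCl/NP-40 buffer. Apaf-1 complexes were immunoprecipitated with Apaf-1 antibody, using control IgG, then blotted.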"}, "[6]": {"target": "Heat shock protein HSP 90-beta (Homo sapiens) (UniProt P08238)", "experiment": "Inhibition of HSP90-mediated antiapoptotic activity in human NCI-H526 cells assessed as disruption of protein-Apaf-1 complex at 20 uM after 24 hrs by Western blot analysis", "format": "cell-based", "method_in_brief": "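NCI-H526 cells treated for 24 h with vehicle or inhibitors (20 µM or 50 µM). Proteins isolated with Apaf-1-specific antibody and whole lysates analysed by western blot. n = 3.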"}, "[7]": {"target": "Heat shock protein HSP 90-beta (Homo sapiens) (UniProt P08238)", "experiment": "Inhibition of HSP90-mediated antiapoptotic activity in human NCI-H69 cells assessed as mitochondrial membrane depolarization at 5 uM after 72 hrs by JC-1 staining-based flow cytometry", "format": "cell-based", "method_in_brief": "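Mitochondrial membrane potential was measured by JC-1 staining and flow cytometry. Depolarization was scored as a shift to cells emitting only green fluorescence. The mitochondrial uncoupler CCCP served as positive control.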"}, "[8]": {"target": "Heat shock protein HSP 90-beta (Homo sapiens) (UniProt P08238)", "experiment": "Inhibition of HSP90-mediated antiapoptotic activity in human MCF7 cells assessed as induction of caspase-9 cleavage at 400 uM after 24 hrs by Western blot analysis", "format": "cell-based"}, "[9]": {"target": "Heat shock protein HSP 90-beta (Homo sapiens) (UniProt P08238)", "experiment": "Inhibition of HSP90-mediated antiapoptotic activity in human NCI-H187 cells assessed as subG1 accumulation at 5 uM after 72 hrs by propidium iodide staining-based flow cytometry", "format": "cell-based", "method_in_brief": "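SCLC cells treated for 72 h with graded doses. Mitochondrial membrane potential read by flow cytometry after JC-1 staining, with green-only emission indicating depolarization. Sub-G1 DNA content read after propidium iodide staining. CCCP used as positive control. n = 3 repeat experiments.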"}, "[10]": {"target": "Heat shock protein HSP 90-beta (Homo sapiens) (UniProt P08238)", "experiment": "Inhibition of HSP90-mediated antiapoptotic activity in human NCI-H526 cells assessed as reduction in BAD phosphorylation at 20 uM after 24 hrs by Western blot analysis", "format": "cell-based"}, "[11]": {"target": "Heat shock protein HSP 90-beta (Homo sapiens) (UniProt P08238)", "experiment": "Inhibition of HSP90-mediated antiapoptotic activity in human NCI-H526 cells assessed as induction of cell death at 10 uM after 72 hrs by propidium iodide staining-based flow cytometry in presence of broad-spectrum caspase inhibitor Boc-D-FMK", "method_in_brief": "(§4)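 NCI-H526 cells pretreated for 3 h with Boc-D-FMK (100 µM), then exposed to 10 µM for 72 h. Flow cytometry after JC-1 staining for mitochondrial potential and after propidium iodide staining for DNA content. n = 3.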"}, "[12]": {"target": "Heat shock protein HSP 90-beta (Homo sapiens) (UniProt P08238)", "experiment": "Inhibition of HSP90-mediated antiapoptotic activity in human NCI-H526 cells assessed as induction of caspase-3 cleavage at 10 uM after 72 hrs by fluorescence assay in presence of caspase-9 inhibitor Z-LEHD-FMK", "format": "cell-based"}, "[13]": {"target": "Heat shock protein HSP 90-beta (Homo sapiens) (UniProt P08238)", "experiment": "Inhibition of HSP90-mediated antiapoptotic activity in human SKBR3 cells assessed as induction of caspase-3 cleavage at 20 uM after 24 hrs by Western blot analysis", "format": "cell-based", "settings": "SK-BR-3", "method_in_brief": "as §1"}, "[14]": {"target": "Heat shock protein HSP 90-beta (Homo sapiens) (UniProt P08238)", "experiment": "Inhibition of HSP90-mediated antiapoptotic activity in human NCI-H526 cells assessed as induction of PARP cleavage at 10 uM after 24 hrs by Western blot analysis", "format": "cell-based", "method_in_brief": "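NCI-H526 cells at 60–70% confluence were exposed to drug or DMSO for 24 h. Lysed in 50 mM Tris pH 7.4, 150 mM NaCl, 1% NP-40, with protein measured by BCA. 20–100 µg run on SDS-PAGE and blotted to nitrocellulose. Probed with cleaved-protein antibodies and peroxidase secondary at 1:5,000, with β-actin as loading control.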"}, "[15]": {"target": "Heat shock protein HSP 90-beta (Homo sapiens) (UniProt P08238)", "experiment": "Inhibition of HSP90-mediated antiapoptotic activity in human NCI-H526 cells assessed as mitochondrial membrane depolarization at 10 uM after 72 hrs by JC-1 staining-based flow cytometry in presence of broad-spectrum caspase inhibitor Boc-D-FMK", "format": "cell-based", "method_in_brief": "as §4"}, "SK-BR-3": {"system": "SK-BR-3", "experiment": "Inhibition of HSP70-mediated antiapoptotic activity in human SKBR3 cells assessed as induction of caspase-3 cleavage after 24 hrs by Western blot analysis", "format": "cell-based", "method_in_brief": "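SKBr3 cells were treated for 24 h. Lysates were probed by western blot for caspase-3 and PARP cleavage. Apaf-1 complexes were pulled down with Apaf-1 antibody (with control IgG) and immunoblotted.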"}, "NCI-H526 [16]": {"system": "NCI-H526", "experiment": "Inhibition of HSP70-mediated antiapoptotic activity in human NCI-H526 cells assessed as release of Apaf-1 from chaperon complex after 24 hrs by Western blot analysis", "format": "cell-based", "method_in_brief": "as §3"}, "[17]": {"target": "Heat shock protein HSP 90-beta (Homo sapiens) (UniProt P08238)", "experiment": "Inhibition of HSP90-mediated antiapoptotic activity in human NCI-H526 cells assessed as induction of Akt degradation at 50 uM after 24 hrs by Western blot analysis", "format": "cell-based"}, "[18]": {"target": "Heat shock protein HSP 90-beta (Homo sapiens) (UniProt P08238)", "experiment": "Inhibition of HSP90-mediated antiapoptotic activity in human NCI-N417 cells assessed as subG1 accumulation at 15 uM after 72 hrs by propidium iodide staining-based flow cytometry", "format": "cell-based", "settings": "NCI-H417", "method_in_brief": "as §2"}, "[19]": {"target": "Heat shock protein HSP 90-beta (Homo sapiens) (UniProt P08238)", "experiment": "Inhibition of HSP90-mediated antiapoptotic activity in human MCF7 cells assessed as induction of PARP cleavage at 400 uM after 24 hrs by Western blot analysis", "format": "cell-based"}, "[20]": {"target": "Heat shock protein HSP 90-beta (Homo sapiens) (UniProt P08238)", "experiment": "Inhibition of HSP90-mediated antiapoptotic activity in human NCI-H526 cells assessed as induction of Akt degradation at 20 uM after 24 hrs by Western blot analysis", "format": "cell-based"}, "[21]": {"target": "Heat shock protein HSP 90-beta (Homo sapiens) (UniProt P08238)", "experiment": "Inhibition of HSP90-mediated antiapoptotic activity in human MCF7 cells assessed as induction of cell growth arrest at 100 uM after 24 hrs by propidium iodide staining-based flow cytometry"}, "[22]": {"target": "Heat shock protein HSP 90-beta (Homo sapiens) (UniProt P08238)", "experiment": "Inhibition of HSP90-mediated antiapoptotic activity in human SKBR3 cells assessed as induction of caspase-9 cleavage at 50 uM after 24 hrs by Western blot analysis", "format": "cell-based", "settings": "SK-BR-3", "method_in_brief": "as §1"}, "[23]": {"target": "Heat shock protein HSP 90-beta (Homo sapiens) (UniProt P08238)", "experiment": "Inhibition of HSP90-mediated antiapoptotic activity in human SKBR3 cells assessed as induction of PARP cleavage at 50 uM after 24 hrs by Western blot analysis", "format": "cell-based", "settings": "SK-BR-3", "method_in_brief": "as §1"}},
  "note": "Active and inactive are the calls of the source. The rule behind the calls is not given here.",
  "data": [
    {"smiles": "O=CN1CC/C(=C/c2ccc3c(c2)OCO3)C1=O", "values": [
      {"measurement": "Activity", "setting": "[1]", "result": "inactive"},
      {"measurement": "Activity", "setting": "[2]", "result": "inactive"},
      {"measurement": "Activity", "setting": "[3]", "result": "inactive"},
      {"measurement": "Activity", "setting": "[4]", "result": "inactive"},
      {"measurement": "inhibition", "setting": "NCI-H526 [5]", "result": "inactive"},
      {"measurement": "Activity", "setting": "[6]", "result": "inactive"},
      {"measurement": "Activity", "setting": "[7]", "result": "inactive"},
      {"measurement": "Activity", "setting": "[8]", "result": "inactive"},
      {"measurement": "Activity", "setting": "[9]", "result": "inactive"},
      {"measurement": "Activity", "setting": "[10]", "result": "inactive"},
      {"measurement": "Activity", "setting": "[11]", "result": "inactive"},
      {"measurement": "Activity", "setting": "[12]", "result": "inactive"},
      {"measurement": "Activity", "setting": "[13]", "result": "inactive"},
      {"measurement": "Activity", "setting": "[14]", "result": "inactive"},
      {"measurement": "Activity", "setting": "[15]", "result": "inactive"},
      {"measurement": "inhibition", "setting": "SK-BR-3", "result": "Active"},
      {"measurement": "inhibition", "setting": "NCI-H526 [16]", "result": "inactive"},
      {"measurement": "Activity", "setting": "[17]", "result": "inactive"},
      {"measurement": "Activity", "setting": "[18]", "result": "inactive"},
      {"measurement": "Activity", "setting": "[19]", "result": "inactive"},
      {"measurement": "Activity", "setting": "[20]", "result": "inactive"},
      {"measurement": "Activity", "setting": "[21]", "result": "Active"},
      {"measurement": "Activity", "setting": "[22]", "result": "inactive"},
      {"measurement": "Activity", "setting": "[23]", "result": "inactive"}
    ]}
  ]
}
